Paper PMC7668563 (International journal of molecular biology (Edmond, Okla.), 2020)

Experiments:
[1] = molecular target: T1, apo-human transferrin (apo-hTf) (Homo sapiens, UniProt P02787); assay: Fluorescence resonance energy transfer; assay type: binding; details: for Förster critical energy transfer distance R0 / binding distance r (donor-acceptor): k^2=2/3, n=1.336, ØD=0.118; for efficiency of energy transfer E: room temperature, 1.0×10^−5 mol L^−1 each
Summary of the method: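 Emission spectrum of 1.0×10−5 mol L−1 apo-hTf and absorption spectrum of 1.0×10−5 mol L−1 test compound were recorded in 20 mM Tris-HCl pH 7.4 at room temperature, 260–450 nm, and their spectral overlap determined. E was calculated from apo-hTf fluorescence without and with equimolar test compound. R0 and donor–acceptor distance r came from Förster equations.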

[2] = molecular target: T1, apo-human transferrin (apo-hTf); assay: Fluorescence quenching of apo-hTf; assay type: binding; details: for biomolecular quenching rate constant kq: kq=Ksv/τ0; for Stern-Volmer quenching constant Ksv / number of binding sites n: pH 7.4; for quenching association constant Ka: pH 7.4, modified Stern-Volmer
Summary of the method: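 Intrinsic fluorescence of apo-hTf in Tris-HCl pH 7.4 was titrated with test compound (Tris-HCl/2% DMSO). Conditions: excitation 280 nm, emission 290–500 nm, slits 10/5 nm, 1.0 cm quartz cell, at 296, 303, 310 and 317 K, triplicate titrations. Intensities were corrected for inner filter effect using absorbances at excitation and emission wavelengths. Ksv came from Stern-Volmer plots of F0/F vs [Q]; kq = Ksv/τ0 (τ0 ~1.0×10−8); Ka and n came from the modified Stern-Volmer equation.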

[3] = molecular target: T1, apo-human transferrin (apo-hTf); assay: Thermodynamic parameters of apo-hTf complex formation; assay type: binding; details: for ∆H° / ∆S°: pH 7.4, from Ksv at 296-317 K
Summary of the method: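 Ksv values were obtained from apo-hTf fluorescence quenching at pH 7.4 at 296, 303, 310 and 317 K. ΔH°, ΔS° and ΔG° were derived from linear regression of ln(Ksv) vs 1/T (Van't Hoff equation).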

[4] = molecular target: T1, apo-human transferrin (apo-hTf); assay: Far-UV circular dichroism titration of apo-hTf, secondary structure content
Summary of the method: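 Apo-hTf (4.0×10−7 mol L−1) in 2 mM Tris-HCl pH 7.4 was titrated with a 1.0×10−3 mol L−1 stock of test compound in Tris-HCl/2% DMSO, to final 0–2.4×10−6 mol L−1. Far-UV CD was recorded from 190–250 nm under nitrogen in a 1.0 cm cell: six scans at 100 nm/min. Baseline was buffer ± DMSO at room temperature. α-Helix was derived from MRE at 208 nm; β-sheet and random coil by the CD-RRG method.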

[5] = tested on: human colorectal adenocarcinoma cell line, HT-29; assay: MTT cell viability assay on HT-29, 72 h exposure; assay type: cell-based; details: read-out: IC50 (±SD), HT-29, HT-29, 72 h of exposure
Summary of the method: (§1)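 HT-29 was grown in McCoy's 5A with 10% FBS. MCF-7 was grown in MEM with 10% FBS and 0.01 mg/mL insulin. Both were kept at 37°C, 5% CO2, trypsinized at 70–80% confluency and seeded at 1.5×10^4 cells/well for 24 h. Cells were then exposed for 72 h to test compound in 5% DMSO/95% medium, with DMSO-medium controls. MTT was added as a 2.67 mg/mL solution for 2 h. Formazan was dissolved in 10% Triton X-100/isopropanol and read at A570 minus A620. IC50 came from a sigmoidal fit of viability vs log concentration, eight replicas, triplicate, ±SD.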

[6] = tested on: human breast adenocarcinoma cell line, MCF-7; assay: MTT cell viability assay on MCF-7, 72 h exposure; assay type: cell-based; details: for IC50 (±SD), MCF-7: MCF-7, 72 h of exposure
Summary of the method: as §1

[7] = molecular target: T1, apo-human transferrin (apo-hTf); assay: UV-Vis absorbance titration of apo-hTf; assay type: binding; details: for Ka at 280 nm: absorbance at 280 nm; for Association constants, Ka, 280 nm: absorbance of apo-hTf at 280 nm, pH 7.4

T1 sequence (P02787 20-698): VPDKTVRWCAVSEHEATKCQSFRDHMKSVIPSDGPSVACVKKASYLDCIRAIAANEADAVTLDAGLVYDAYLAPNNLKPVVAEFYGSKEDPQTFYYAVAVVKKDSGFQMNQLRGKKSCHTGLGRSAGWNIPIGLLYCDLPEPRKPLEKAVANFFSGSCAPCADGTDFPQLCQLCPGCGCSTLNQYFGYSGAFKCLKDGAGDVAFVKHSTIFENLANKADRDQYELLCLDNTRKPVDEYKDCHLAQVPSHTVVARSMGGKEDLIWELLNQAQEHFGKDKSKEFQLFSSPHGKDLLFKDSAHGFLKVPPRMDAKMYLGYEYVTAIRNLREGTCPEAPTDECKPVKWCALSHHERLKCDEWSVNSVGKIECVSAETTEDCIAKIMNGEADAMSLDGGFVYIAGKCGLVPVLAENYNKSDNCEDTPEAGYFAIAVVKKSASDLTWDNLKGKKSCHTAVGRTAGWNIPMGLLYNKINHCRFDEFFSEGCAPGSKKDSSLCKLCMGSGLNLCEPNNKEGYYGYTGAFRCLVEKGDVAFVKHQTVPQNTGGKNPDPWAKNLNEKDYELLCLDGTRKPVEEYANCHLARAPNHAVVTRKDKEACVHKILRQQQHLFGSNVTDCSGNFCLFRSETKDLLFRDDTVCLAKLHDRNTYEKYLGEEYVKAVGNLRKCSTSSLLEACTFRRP

C1CCCC1.C1CCCC1.[Cl][Nb][Cl] [Cp2NbCl2]
Förster critical energy transfer distance R0 [1]: 2.56 nm | binding distance r (donor-acceptor) [1]: 3.04 nm | efficiency of energy transfer E [1]: 0.26 | biomolecular quenching rate constant kq ([2]; 296 K): 2.523e+12 M⁻¹ s⁻¹ | Stern-Volmer quenching constant Ksv ([2]; 296 K): 25230 M⁻¹ | number of binding sites n ([2]; 296 K): 1.26 | quenching association constant Ka ([2]; 296 K): 325300 M⁻¹ | biomolecular quenching rate constant kq ([2]; 303 K): 2.804e+12 M⁻¹ s⁻¹ | Stern-Volmer quenching constant Ksv ([2]; 303 K): 28040 M⁻¹ | number of binding sites n ([2]; 303 K): 1.27 | quenching association constant Ka ([2]; 303 K): 408100 M⁻¹ | biomolecular quenching rate constant kq ([2]; 310 K): 3.056e+12 M⁻¹ s⁻¹ | Stern-Volmer quenching constant Ksv ([2]; 310 K): 30560 M⁻¹ | number of binding sites n ([2]; 310 K): 1.28 | quenching association constant Ka ([2]; 310 K): 485500 M⁻¹ | biomolecular quenching rate constant kq ([2]; 317 K): 3.323e+12 M⁻¹ s⁻¹ | Stern-Volmer quenching constant Ksv ([2]; 317 K): 33230 M⁻¹ | number of binding sites n ([2]; 317 K): 1.29 | quenching association constant Ka ([2]; 317 K): 562300 M⁻¹ | ∆G° ([3]; 296 K): -5.963 kcal/mol | ∆G° ([3]; 303 K): -6.164 kcal/mol | ∆G° ([3]; 310 K): -6.362 kcal/mol | ∆G° ([3]; 317 K): -6.561 kcal/mol | ∆H° [3]: 2.431 kcal/mol | ∆S° [3]: 118.65 J/mol K | other secondary structure content of apo-hTf ([4]; compound concentration 0.4 (M)): 19.5% | random coil content of apo-hTf ([4]; compound concentration 0.4 (M)): 33.8% | α-helix content of apo-hTf ([4]; compound concentration 0.4 (M)): 29% | β-sheet content of apo-hTf ([4]; compound concentration 0.4 (M)): 17.7% | other secondary structure content of apo-hTf ([4]; compound concentration 0.8 (M)): 19.4% | random coil content of apo-hTf ([4]; compound concentration 0.8 (M)): 34% | α-helix content of apo-hTf ([4]; compound concentration 0.8 (M)): 28.7% | β-sheet content of apo-hTf ([4]; compound concentration 0.8 (M)): 17.9% | other secondary structure content of apo-hTf ([4]; compound concentration 1.2 (M)): 19.7% | random coil content of apo-hTf ([4]; compound concentration 1.2 (M)): 34.2% | α-helix content of apo-hTf ([4]; compound concentration 1.2 (M)): 27.6% | β-sheet content of apo-hTf ([4]; compound concentration 1.2 (M)): 18.5% | other secondary structure content of apo-hTf ([4]; compound concentration 1.6 (M)): 19.8% | random coil content of apo-hTf ([4]; compound concentration 1.6 (M)): 34.4% | α-helix content of apo-hTf ([4]; compound concentration 1.6 (M)): 26.9% | β-sheet content of apo-hTf ([4]; compound concentration 1.6 (M)): 18.9% | other secondary structure content of apo-hTf ([4]; compound concentration 2 (M)): 20.2% | random coil content of apo-hTf ([4]; compound concentration 2 (M)): 34.6% | α-helix content of apo-hTf ([4]; compound concentration 2 (M)): 26.2% | β-sheet content of apo-hTf ([4]; compound concentration 2 (M)): 19% | other secondary structure content of apo-hTf ([4]; compound concentration 2.4 (M)): 20.4% | random coil content of apo-hTf ([4]; compound concentration 2.4 (M)): 34.8% | α-helix content of apo-hTf ([4]; compound concentration 2.4 (M)): 25.4% | β-sheet content of apo-hTf ([4]; compound concentration 2.4 (M)): 19.4% | IC50 [5]: 266 µM | IC50 ([6]; read-out: IC50 (±SD), MCF-7, MCF-7, 72 h of exposure): 1300 µM | Ka at 280 nm [7]: 3000 M⁻¹ | Association constants, Ka, 280 nm [7]: 3 10^3 M^−1

[Cl][Zr+2][Cl].c1cc[cH-]c1.c1cc[cH-]c1 [Cp2ZrCl2]
Förster critical energy transfer distance R0 [1]: 7.3 nm | binding distance r (donor-acceptor) [1]: 10.03 nm | efficiency of energy transfer E [1]: 0.129 | biomolecular quenching rate constant kq ([2]; 296 K): 2.39e+11 M⁻¹ s⁻¹ | Stern-Volmer quenching constant Ksv ([2]; 296 K): 2390 M⁻¹ | number of binding sites n ([2]; 296 K): 1.07 | quenching association constant Ka ([2]; 296 K): 4400 M⁻¹ | biomolecular quenching rate constant kq ([2]; 303 K): 1.97e+11 M⁻¹ s⁻¹ | Stern-Volmer quenching constant Ksv ([2]; 303 K): 1970 M⁻¹ | number of binding sites n ([2]; 303 K): 1.03 | quenching association constant Ka ([2]; 303 K): 2600 M⁻¹ | biomolecular quenching rate constant kq ([2]; 310 K): 1.79e+11 M⁻¹ s⁻¹ | Stern-Volmer quenching constant Ksv ([2]; 310 K): 1790 M⁻¹ | number of binding sites n ([2]; 310 K): 1.01 | quenching association constant Ka ([2]; 310 K): 2000 M⁻¹ | biomolecular quenching rate constant kq ([2]; 317 K): 1.5e+11 M⁻¹ s⁻¹ | Stern-Volmer quenching constant Ksv ([2]; 317 K): 1500 M⁻¹ | number of binding sites n ([2]; 317 K): 1 | quenching association constant Ka ([2]; 317 K): 1600 M⁻¹ | ∆G° ([3]; 296 K): -4.57 kcal/mol | ∆G° ([3]; 303 K): -4.584 kcal/mol | ∆G° ([3]; 310 K): -4.598 kcal/mol | ∆G° ([3]; 317 K): -4.613 kcal/mol | ∆H° [3]: -3.975 kcal/mol | ∆S° [3]: 8.41 J/mol K | other secondary structure content of apo-hTf ([4]; compound concentration 0.4 (M)): 18.9% | random coil content of apo-hTf ([4]; compound concentration 0.4 (M)): 33.8% | α-helix content of apo-hTf ([4]; compound concentration 0.4 (M)): 29.2% | β-sheet content of apo-hTf ([4]; compound concentration 0.4 (M)): 18.1% | other secondary structure content of apo-hTf ([4]; compound concentration 0.8 (M)): 18.8% | random coil content of apo-hTf ([4]; compound concentration 0.8 (M)): 33.9% | α-helix content of apo-hTf ([4]; compound concentration 0.8 (M)): 29.1% | β-sheet content of apo-hTf ([4]; compound concentration 0.8 (M)): 18.2% | other secondary structure content of apo-hTf ([4]; compound concentration 1.2 (M)): 18.8% | random coil content of apo-hTf ([4]; compound concentration 1.2 (M)): 33.9% | α-helix content of apo-hTf ([4]; compound concentration 1.2 (M)): 29% | β-sheet content of apo-hTf ([4]; compound concentration 1.2 (M)): 18.3% | other secondary structure content of apo-hTf ([4]; compound concentration 1.6 (M)): 18.9% | random coil content of apo-hTf ([4]; compound concentration 1.6 (M)): 33.9% | α-helix content of apo-hTf ([4]; compound concentration 1.6 (M)): 28.8% | β-sheet content of apo-hTf ([4]; compound concentration 1.6 (M)): 18.4% | other secondary structure content of apo-hTf ([4]; compound concentration 2 (M)): 18.9% | random coil content of apo-hTf ([4]; compound concentration 2 (M)): 34% | α-helix content of apo-hTf ([4]; compound concentration 2 (M)): 28.6% | β-sheet content of apo-hTf ([4]; compound concentration 2 (M)): 18.5% | other secondary structure content of apo-hTf ([4]; compound concentration 2.4 (M)): 18.9% | random coil content of apo-hTf ([4]; compound concentration 2.4 (M)): 34.1% | α-helix content of apo-hTf ([4]; compound concentration 2.4 (M)): 28.4% | β-sheet content of apo-hTf ([4]; compound concentration 2.4 (M)): 18.6% | IC50 [5]: 774 µM | IC50 (±SD), MCF-7 [6]: proliferative activity | IC50 (±SD), MCF-7 ([6]; listed as Cp^2ZrCl^2): Proliferative | Ka at 280 nm [7]: 2220 M⁻¹ | Association constants, Ka, 280 nm [7]: 2.22 10^3 M^−1
